According to ChEMBL document CHEMBL1158122, “Anti-inflammatory, anti-tumor-promoting, and cytotoxic activities of constituents of marigold (Calendula officinalis) flowers” (J Nat Prod, 2006):

Assays:
[1] = tested on: NCI-H322M; test: Cytotoxicity against human NCI-H322M cells after 48 hrs by SRB assay; type: functional
[2] = tested on: NCI-H460; test: Cytotoxicity against human NCI-H460 cells after 48 hrs by SRB assay; type: functional; details: NCI-H460, 48 h
[3] = tested on: NCI-H522; test: Cytotoxicity against human NCI-H522 cells after 48 hrs by SRB assay; type: functional; details: NCI-H522, 48 h
[4] = tested on: COLO 205; test: Cytotoxicity against human COLO205 cells after 48 hrs by SRB assay; type: functional; details: COLO 205, 48 h
[5] = Cytotoxicity against human HCT 116 cells after 48 hrs by SRB assay; type: functional; details: HCT-116, 48 h
[6] = tested on: HT-29; test: Cytotoxicity against human HT-29 cells after 48 hrs by SRB assay; type: functional; details: HT-29, 48 h
[7] = tested on: KM12; test: Cytotoxicity against human KM12 cells after 48 hrs by SRB assay; type: functional; details: KM12, 48 h
[8] = tested on: SW-620; test: Cytotoxicity against human SW620 cells after 48 hrs by SRB assay; type: functional; details: SW-620, 48 h
[9] = tested on: SF-268; test: Cytotoxicity against human SF-268 cells after 48 hrs by SRB assay; type: functional; details: SF-268, 48 h
[10] = tested on: SF-295; test: Cytotoxicity against human SF-295 cells after 48 hrs by SRB assay; type: functional; details: SF-295, 48 h
[11] = tested on: SNB-19; test: Cytotoxicity against human SNB-19 cells after 48 hrs by SRB assay; type: functional; details: SNB-19, 48 h
[12] = tested on: U-251; test: Cytotoxicity against human U251 cells after 48 hrs by SRB assay; type: functional; details: U-251, 48 h
How it was run: (§1)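 Tested in the NCI panel of 60 human tumour cell lines covering lung, colon, melanoma, renal, ovarian, breast and leukaemia. At least five concentrations were run in 10-fold dilutions starting from 10^-4 M. Exposure was continuous for 48 h. Growth or viability was estimated by sulforhodamine B protein staining, and GI50 values were reported.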

[13] = tested on: Malme-3M; test: Cytotoxicity against human MALME-3M cells after 48 hrs by SRB assay; type: functional
[14] = tested on: SK-MEL-2; test: Cytotoxicity against human SK-MEL-2 cells after 48 hrs by SRB assay; type: functional; details: SK-MEL-2, 48 h
[15] = tested on: SK-MEL-5; test: Cytotoxicity against human SK-MEL-5 cells after 48 hrs by SRB assay; type: functional; details: SK-MEL-5, 48 h
[16] = tested on: UACC-257; test: Cytotoxicity against human UACC-257 cells after 48 hrs by SRB assay; type: functional; details: UACC-257, 48 h; how it was run: as §1
[17] = tested on: UACC-62; test: Cytotoxicity against human UACC-62 cells after 48 hrs by SRB assay; type: functional; details: UACC-62, 48 h; how it was run: as §1
[18] = tested on: IGROV-1; test: Cytotoxicity against human IGROV1 cells after 48 hrs by SRB assay; type: functional; details: IGROV-1, 48 h
[19] = tested on: OVCAR-3; test: Cytotoxicity against human OVCAR-3 cells after 48 hrs by SRB assay; type: functional; details: OVCAR-3, 48 h
[20] = tested on: OVCAR-5; test: Cytotoxicity against human OVCAR5 cells after 48 hrs by SRB assay; type: functional; details: OVCAR-5, 48 h
[21] = tested on: OVCAR-8; test: Cytotoxicity against human OVCAR8 cells after 48 hrs by SRB assay; type: functional; details: OVCAR-8, 48 h
[22] = tested on: 786-0; test: Cytotoxicity against human 786-0 cells after 48 hrs by SRB assay; type: functional; details: 786-0, 48 h
[23] = tested on: NCI-H23; test: Cytotoxicity against human NCI-H23 cells after 48 hrs by SRB assay; type: functional; details: NCI-H23, 48 h
[24] = tested on: CAKI-1; test: Cytotoxicity against human Caki-1 cells after 48 hrs by SRB assay; type: functional; details: CAKI-1, 48 h
[25] = tested on: RXF 393; test: Cytotoxicity against human […] cells after 48 hrs by SRB assay; type: functional; details: RXF 393, 48 h
[26] = tested on: SN12C; test: Cytotoxicity against human SN12C cells after 48 hrs by SRB assay; type: functional
[27] = tested on: TK-10; test: Cytotoxicity against human TK-10 cells after 48 hrs by SRB assay; type: functional; details: TK-10, 48 h; how it was run: as §1
[28] = tested on: UO-31; test: Cytotoxicity against human UO-31 cells after 48 hrs by SRB assay; type: functional; details: UO-31, 48 h; how it was run: as §1
[29] = tested on: PC-3; test: Cytotoxicity against human PC-3 cells after 48 hrs by SRB assay; type: functional; details: PC-3, 48 h
[30] = tested on: MCF7; test: Cytotoxicity against human MCF7 cells after 48 hrs by SRB assay; type: functional; details: MCF7, 48 h
[31] = tested on: NCI/ADR-RES; test: Cytotoxicity against human NCI/ADR-RES cells after 48 hrs by SRB assay; type: functional
[32] = tested on: MDA-MB-231; test: Cytotoxicity against human MDA-MB-231 cells after 48 hrs by SRB assay; type: functional; details: MDA-MB-231, 48 h
[33] = Cytotoxicity against human Hs 578T cells after 48 hrs by SRB assay; type: functional
[34] = tested on: MDA-MB-435; test: Cytotoxicity against human MDA-MB-435 cells after 48 hrs by SRB assay; type: functional; details: MDA-MB-435, 48 h
[35] = tested on: BT-549; test: Cytotoxicity against human BT-549 cells after 48 hrs by SRB assay; type: functional; details: BT-549, 48 h
[36] = tested on: T47D; test: Cytotoxicity against human T47D cells after 48 hrs by SRB assay; type: functional; how it was run: as §1
[37] = tested on: HCT-15; test: Cytotoxicity against human HCT-15 cells after 48 hrs by SRB assay; type: functional; details: HCT-15, 48 h
[38] = tested on: Raji; test: Inhibition of TPA-induced EBV-early antigen activation in human Raji cells at 1000 molar ratio relative to TPA; type: cell-based; design: scale not given: the % may be the effect or the level left; details: human gammaherpesvirus 4
[39] = tested on: Raji; test: Inhibition of TPA-induced EBV-early antigen activation in human Raji cells at 500 molar ratio relative to TPA; type: cell-based; design: scale not given: the % may be the effect or the level left; details: human gammaherpesvirus 4
[40] = tested on: Raji; test: Inhibition of TPA-induced EBV-early antigen activation in human Raji cells at 100 molar ratio relative to TPA; type: cell-based; design: scale not given: the % may be the effect or the level left; details: human gammaherpesvirus 4
[41] = tested on: Raji; test: Inhibition of TPA-induced EBV-early antigen activation in human Raji cells at 10 molar ratio relative to TPA; type: cell-based; design: scale not given: the % may be the effect or the level left; details: human gammaherpesvirus 4
[42] = Inhibition of TPA-induced EBV-early antigen activation in human Raji cells relative to TPA; type: cell-based, human gammaherpesvirus 4
[43] = Cytotoxicity against human Raji cells assessed as cell viability at 1000 molar ratio; type: cell-based; details: read-out: Activity
How it was run: (§2)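 Raji cells were treated with 32 pmol TPA to induce EBV early antigen activation. The test agent was added at 10, 100, 500 or 1000 mol ratio relative to TPA, and Raji cell viability was measured alongside EA activation.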

[44] = Cytotoxicity against human Raji cells assessed as cell viability at 500 molar ratio; type: cell-based; details: read-out: Activity; how it was run: as §2
[45] = Cytotoxicity against human Raji cells assessed as cell viability at 100 molar ratio; type: cell-based; details: read-out: Activity; how it was run: as §2
[46] = Cytotoxicity against human Raji cells assessed as cell viability at 10 molar ratio; type: cell-based; details: read-out: Activity; how it was run: as §2
[47] = tested on: Mus musculus; test: Antiinflammatory activity against TPA-induced ear edema in mouse; type: functional
How it was run: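 Specific-pathogen-free female ICR mice were housed five per cage at 24 ± 2 °C. Inflammation was induced on the ear with TPA at 1 µg/ear, and the test agent was applied per ear. Ear edema inhibition was expressed as ID50 in mg per ear.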

[48] = tested on: CCRF-CEM; test: Cytotoxicity against human CCRF-CEM cells after 48 hrs by SRB assay; type: functional
[49] = tested on: K562; test: Cytotoxicity against human K-562 cells after 48 hrs by SRB assay; type: functional; details: K562, 48 h
[50] = tested on: MOLT-4; test: Cytotoxicity against human MOLT-4 cells after 48 hrs by SRB assay; type: functional; details: MOLT-4, 48 h
[51] = tested on: RPMI-8226; test: Cytotoxicity against human RPMI8226 cells after 48 hrs by SRB assay; type: functional; details: RPMI-8226, 48 h
[52] = tested on: A549; test: Cytotoxicity against human A549 cells after 48 hrs by SRB assay; type: functional; details: A549, 48 h
[53] = tested on: EKVX; test: Cytotoxicity against human EKVX cells after 48 hrs by SRB assay; type: functional
[54] = tested on: HOP-62; test: Cytotoxicity against human HOP-62 cells after 48 hrs by SRB assay; type: functional; details: HOP-62, 48 h
[55] = tested on: HOP-92; test: Cytotoxicity against human HOP-92 cells after 48 hrs by SRB assay; type: functional; details: HOP-92, 48 h
[56] = tested on: NCI-H226; test: Cytotoxicity against human NCI-H226 cells after 48 hrs by SRB assay; type: functional; details: NCI-H226, 48 h

Work on `CC1(C)CC[C@]2(C(=O)O)CC[C@]3(C)C(=CC[C@@H]4[C@@]5(C)CC[C@H](O[C@@H]6O[C@H](C(=O)O)[C@@H](O)[C@H](O[C@@H]7O[C@H](CO)[C@H](O)[C@H](O)[C@H]7O)[C@H]6O[C@@H]6O[C@H](CO)[C@@H](O)[C@H](O)[C@H]6O)C(C)(C)[C@@H]5CC[C@]43C)[C@@H]2C1` [CALENDULAGYCOSIDE B] yielded a GI50 [1] of 26 µM, a GI50 [2] greater than 100 µM and a GI50 [3] of 38.4 µM. For the same molecule, the GI50 [4] was greater than 100 µM, the GI50 [5] was greater than 100 µM and the GI50 [6] was 40.9 µM. The GI50 [7] was greater than 100 µM, the GI50 [8] was greater than 100 µM and the GI50 [9] was greater than 100 µM. It also gave a GI50 [10] of 31 µM, a GI50 [11] greater than 100 µM and a GI50 [12] of 32.3 µM. The GI50 [13] was 79.9 µM, the GI50 [14] was greater than 100 µM and the GI50 [15] was greater than 100 µM. For the same molecule, the GI50 [16] was greater than 100 µM, the GI50 [17] was 23 µM and the GI50 [18] was greater than 100 µM. The GI50 [19] was greater than 100 µM, the GI50 [20] was greater than 100 µM and the GI50 [21] was greater than 100 µM. It also gave a GI50 [22] greater than 100 µM, a GI50 [23] of 20.2 µM and a GI50 [24] greater than 100 µM. The GI50 [25] was greater than 100 µM, the GI50 [26] was 84 µM and the GI50 [27] was greater than 100 µM. The GI50 [28] was 63.5 µM, the GI50 [29] was 20.6 µM and the GI50 [30] was 53.5 µM. It also gave a GI50 [31] greater than 100 µM, a GI50 [32] of 45 µM and a GI50 [33] of 97.4 µM. It also gave a GI50 [34] greater than 100 µM, a GI50 [35] greater than 100 µM and a GI50 [36] greater than 100 µM. It also gave a GI50 [37] of 94.6 µM, an Activity [38] of 5.1% and an Activity [39] of 40.3%. The Activity [40] was 69.2%, the Activity [41] was 100% and the IC50 [42] was 470 molar ratio. For the same molecule, the viability at 1000 molar ratio [43] was 70%, the viability at 500 molar ratio [44] was greater than 80% and the viability at 100 molar ratio [45] was greater than 80%. It also gave a viability at 10 molar ratio [46] greater than 80%, an ID50 [47] of 0.05 mg and a GI50 [48] greater than 100 µM. It also gave a GI50 [49] of 81.1 µM, a GI50 [50] of 86.3 µM and a GI50 [51] of 50.9 µM. For the same molecule, the GI50 [52] was greater than 100 µM, the GI50 [53] was greater than 100 µM and the GI50 [54] was greater than 100 µM. It also gave a GI50 [55] greater than 100 µM and a GI50 [56] greater than 100 µM.
